Measured values: ChEMBL document CHEMBL4706773, “Discovery of Novel PTP1B Inhibitors Derived from the BH3 Domain of Proapoptotic Bcl-2 Proteins with Antidiabetic Potency” (ACS Med Chem Lett, 2021)
Peptide text beside a SMILES is read from it. * marks the point of attachment. Palmitoyl = CCCCCCCCCCCCCCCC(=O)*

Columns and labels:
Mus musculus = test: Antidiabetic activity in diabetic db/db C57BL/K mouse assessed as decrease in blood glucose at 0.5 umol/kg, sc qd for 7 days measured at 1 hr post-last drug dosing by blood glucose meter analysis; format: functional; conditions: 168 h, time 7 day
Procedure, shortened: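 Diabetic db/db mice received a daily s.c. dose (0.5 or 2 μmol/kg) or vehicle for one week. Blood glucose was compared at baseline and at 1 week, and the value is the percent decrease of blood glucose. Liraglutide was the positive control.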

[1] = biological target: T1, Tyrosine-protein phosphatase non-receptor type 1 (Homo sapiens, UniProt P18031); test: Binding affinity to recombinant human PTP1B measured by Surface plasmon resonance assay
T1 sequence (P18031 whole entry): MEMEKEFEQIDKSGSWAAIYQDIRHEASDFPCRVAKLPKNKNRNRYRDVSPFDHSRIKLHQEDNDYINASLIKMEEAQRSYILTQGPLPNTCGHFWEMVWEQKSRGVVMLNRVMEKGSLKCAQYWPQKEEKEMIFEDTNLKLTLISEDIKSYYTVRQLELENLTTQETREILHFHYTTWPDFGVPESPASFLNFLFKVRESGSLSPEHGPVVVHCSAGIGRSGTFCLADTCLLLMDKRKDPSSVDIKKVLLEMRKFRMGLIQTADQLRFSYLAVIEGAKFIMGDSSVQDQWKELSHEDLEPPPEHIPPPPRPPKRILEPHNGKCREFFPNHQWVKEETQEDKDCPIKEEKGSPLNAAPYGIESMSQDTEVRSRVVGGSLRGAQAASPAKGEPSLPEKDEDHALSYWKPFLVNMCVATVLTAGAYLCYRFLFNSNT

[2] = biological target: T1, Tyrosine-protein phosphatase non-receptor type 1; test: Inhibition of recombinant N-terminal His-tagged human PTP1B (E2 to N321) expressed in Escherichia coli expression system assessed by dephosphorylation of substrate pNPP measured for 4 mins by plate reader analysis
[3] = biological target: T2, Tyrosine-protein phosphatase non-receptor type 1 (Homo sapiens) (UniProt P18031); test: Inhibition of PTP1B in human insulin resistant HepG2 cells assessed as induction of 2-NBDG uptake incubated with compound for 24 hrs followed by treatment with insulin for 30 mins and later incubated with 2-NBDG for 30 mins by fluorimetric method; format: cell-based; conditions: dose 0.1-10 µM, time 25.0 hrs
T2 sequence (whole entry): T1 sequence (P18031 whole entry)
Procedure, shortened: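 HepG2 cells were made insulin-resistant with palmitic acid, then treated 24 h with test agents at several concentrations. Vehicle was equal-volume DMSO. Mean ± SD, n = 4, compared with vehicle.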

[4] = biological target: T2, Tyrosine-protein phosphatase non-receptor type 1 (Homo sapiens); test: Binding affinity to recombinant human PTP1B assessed as on-rate constant, Kon measured by Surface plasmon resonance assay
[5] = biological target: T2, Tyrosine-protein phosphatase non-receptor type 1 (Homo sapiens); test: Binding affinity to recombinant human PTP1B assessed as off-rate constant, Koff measured by Surface plasmon resonance assay

Kd [1]	Kd ([1]; read-out: Kd) [nM]	IC50 [2] [nM]	inhibition [3]	K [4]	K [5]	Compound	further results
						CCCCCCCCCCCCCCCC(=O)N[C@@H](CCC(=O)NCCCC[C@H](NC(=O)[C@H](C)NC(=O)[C@H](C)NC(=O)[C@H](CCC(N)=O)NC(=O)CNC(=O)[C@H](CCC(=O)O)NC(=O)[C@H](CC(C)C)NC(=O)[C@H](Cc1ccc(O)cc1)NC(=O)[C@H](CO)NC(=O)[C@H](CO)NC(=O)[C@@H](NC(=O)[C@H](CC(=O)O)NC(=O)[C@H](CO)NC(=O)[C@@H](NC(=O)[C@H](Cc1ccccc1)NC(=O)[C@@H](NC(=O)CNC(=O)[C@H](CCC(=O)O)NC(=O)[C@H](C)NC(=O)[C@@H](N)Cc1cnc[nH]1)[C@@H](C)O)[C@@H](C)O)C(C)C)C(=O)N[C@@H](CCC(=O)O)C(=O)N[C@@H](Cc1ccccc1)C(=O)N[C@H](C(=O)N[C@@H](C)C(=O)N[C@@H](Cc1c[nH]c2ccccc12)C(=O)N[C@@H](CC(C)C)C(=O)N[C@H](C(=O)N[C@@H](CCCNC(=N)N)C(=O)NCC(=O)N[C@@H](CCCNC(=N)N)C(=O)NCC(=O)O)C(C)C)[C@@H](C)CC)C(=O)O [LIRAGLUTIDE]	inhibition in vivo at 0.5 µmol/kg (Mus musculus): 72.6%
Not Active						CCCCCCCCCCCCCCCC(=O)N[C@H](C(=O)N[C@@H](C)C(=O)N[C@@H](CCCNC(=N)N)C(=O)N[C@@H](CCCCN)C(=O)N[C@@H](CC(C)C)C(=O)N[C@@H](CCC(N)=O)C(=O)N[C@@H](CS)C(=O)N[C@H](C(=O)N[C@@H](C)C(=O)N[C@@H](CC(=O)O)C(=O)N[C@@H](CCC(N)=O)C(=O)N[C@@H](Cc1ccccc1)C(=O)O)[C@@H](C)CC)[C@@H](C)CC (Palmitoyl-IARKLQCIADQF-OH)	
	105	6840	Dose-dependent effect	1.45 10^4/M.s	1.52 10^-4/s	H-WAREIGAQLRRMADDLNAQY-OH	
Not Active						CCCCCCCCCCCCCCCC(=O)N[C@@H](CS)C(=O)N[C@@H](C)C(=O)N[C@H](C(=O)N[C@@H](CCC(N)=O)C(=O)N[C@@H](CC(C)C)C(=O)N[C@@H](CCCNC(=N)N)C(=O)N[C@@H](CCCNC(=N)N)C(=O)N[C@@H](Cc1ccccc1)C(=O)NCC(=O)N[C@@H](CC(=O)O)C(=O)N[C@@H](CCCCN)C(=O)N[C@@H](CC(C)C)C(=O)O)[C@@H](C)O (Palmitoyl-CATQLRRFGDKL-OH)	
	86.3	5250	Dose-dependent effect	9.73 10^3/M.s	8.39 10^-4/s	H-STKKLSECLKRIGDELDSNM-OH	
Not Active						CCCCCCCCCCCCCCCC(=O)N[C@@H](Cc1ccc(O)cc1)C(=O)NCC(=O)N[C@@H](CCCNC(=N)N)C(=O)N[C@@H](CCC(=O)O)C(=O)N[C@@H](CC(C)C)C(=O)N[C@@H](CCCNC(=N)N)C(=O)N[C@@H](CCCNC(=N)N)C(=O)N[C@@H](CCSC)C(=O)N[C@@H](CO)C(=O)N[C@@H](CC(=O)O)C(=O)N[C@@H](CCC(=O)O)C(=O)N[C@@H](Cc1ccccc1)C(=O)O (Palmitoyl-YGRELRRMSDEF-OH)	
